Series [1] can be described thus: Inhibition of Staphylococcus aureus FabI using t-o-NAC-thioester as substrate by spectrophometric method.
Series [2] is described as follows: Cytotoxicity against African green monkey Vero cells at 4.75 ug/ml measured after 48 hrs by neutral red assay. The class given is toxicity, cell-based. The settings on record: chlorocebus sabaeus. Summed up:
(§1)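 Vero (African green monkey kidney) cells were seeded at 25,000 cells/well and grown 24 h. Compounds were then added, with DMSO as vehicle control and doxorubicin as positive control, and incubated 48 h. Viable cells were counted by neutral red uptake. Highest concentration tested was 4.75 μg/mL. IC50 was read from logarithmic plots of growth inhibition versus concentration.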

The test system of series [3] is Mycobacterium tuberculosis. The series is described as follows: Antimycobacterial activity against Mycobacterium tuberculosis H37Rv measured after 5 days by MTT dye based two-fold microdilution method. The class given is functional. To be noted: 120 h. Summed up:
(§2)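 Two-fold serial dilution in 96-well plates in Middlebrook 7H9 with 10% ADS and 1% glycerol (7H9-ADS-G). DMSO stocks were diluted to a top concentration of 100 μg/mL and down to 0.8 μg/mL, run in duplicate. Wells received mid-log bacilli in 7H9-ADS-G, incubated 5 days at 37 °C, then MTT for 24 h. MIC is the lowest concentration blocking yellow-to-purple change. Rifampicin was the control.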

Series [4] relates to Mycobacterium tuberculosis. The series is described as follows: Inhibition of Mycobacterium tuberculosis InhA assessed as remaining activity at 20 uM using trans-2-dodecenoyl-coenzyme A as substrate relative to control. Summed up:
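Wild-type InhA (100 nM) started the reaction with 25 μM trans-2-dodecenoyl-CoA, 250 μM NADH and 20 μM inhibitor in 30 mM PIPES, 150 mM NaCl, pH 6.8. Initial velocity was compared with an inhibitor-free control; remaining activity is vi/v0.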

Series [5] has as its system Mycobacterium tuberculosis. The series is described as follows: Antimycobacterial activity against Mycobacterium tuberculosis H37Rv ATCC 27294 measured after 10 days by broth dilution method. The class given is functional. To be noted: H37Rv ATCC 27294, 240 h.
A short description of series [6]: Cytotoxicity against African green monkey Vero cells measured after 48 hrs by neutral red assay. The class given is toxicity, cell-based. To be noted: African green monkey (Chlorocebus sabaeus). The procedure, abridged: as §1
Series [7] is described as follows: Therapeutic index, ratio of IC50 for cytotoxicity against African green monkey Vero cells to MIC for antimycobacterial activity against Mycobacterium tuberculosis H37Rv. To be noted: read-out: TI. The class given is cell-based. The procedure, abridged:
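Vero cells were seeded at 25,000/well, grown 24 h, then exposed to compound for 48 h, with a maximum of 4.75 μg/mL and DMSO as vehicle. Viability was read by neutral red uptake. IC50 came from log plots of growth inhibition versus concentration. The index is cytotoxic IC50 divided by MIC against H37Rv from the MTT microdilution assay.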

Series [8] concerns Mycobacterium tuberculosis. The series is described as follows: Antimycobacterial activity against Mycobacterium tuberculosis isolate 304 measured after 5 days by MTT dye based two-fold microdilution method. The settings on record: isolate 304, 120 h. The class given is functional. The procedure, abridged: as §2
The subject of series [9] is Mycobacterium tuberculosis. The series is described as follows: Antimycobacterial activity against Mycobacterium tuberculosis isolate 598 measured after 5 days by MTT dye based two-fold microdilution method. It counts as functional. To be noted: isolate 598, 120 h. The procedure, abridged: as §2
The test system of series [10] is Mycobacterium tuberculosis. The series is described as follows: Antimycobacterial activity against Mycobacterium tuberculosis isolate 51 measured after 5 days by MTT dye based two-fold microdilution method. It counts as functional. The settings on record: isolate 51, 120 h. Summed up:
as §2

For series [11], the system named is Mycobacterium tuberculosis. The series is described as follows: Antimycobacterial activity against Mycobacterium tuberculosis isolate 164 measured after 5 days by MTT dye based two-fold microdilution method. The class given is functional. To be noted: isolate 164, 120 h. Summed up: as §2

Values after ≈ are worked out from the molar mass of the structure shown.

`CCCCC/C=C\C/C=C\C/C=C\C/C=C\CCCC(=O)O` [ARACHIDONIC ACID] showed an IC50 in [1] of 40 µM.

`CCCCCC/C=C\CCCCCCCC(=O)O` [PALMITOLEIC ACID]: the IC50 in [1] came to 40 µM.

For the compound `CCCCCCCCc1cn(CCCC(=O)OCC)nn1`, in series [2], the Activity entry was “Non-Toxic”. Besides, the MIC in [3] is 21 µM (≈ 6.2 µg/mL).

With `CCCc1cn(CC(=O)OCC)nn1`, the Activity result in series [2] is “Non-Toxic”; in series [4], 69%. The MIC in series [3] came out at 505 µM (≈ 99.6 µg/mL).

As to `CCCCCCCCCCc1cnnn1CC(=O)OCC`, in [2], the Activity entry was “Non-Toxic”. Besides, in series [3], the lowest concentration to inhibit growth (MIC) was 84 µM (≈ 24.8 µg/mL).

On to `CCCCCc1cn(CCCCCC(=O)OCC)nn1`, for which the Activity entry in series [2] is on record as “Non-Toxic”. This compound also yielded an MIC in series [3] of 22 µM (≈ 6.19 µg/mL).

Regarding `CCCCCCCCc1cn(CCC(=O)OCC)nn1`, in [2], the Activity result is “Non-Toxic”. 22 µM (≈ 6.19 µg/mL) was the least that counted as inhibitory in [3] (MIC).

On to `CCCCCCCCCCCCCn1cc(CO)nn1`, for which the Activity result in series [2] was “Non-Toxic”. Also, the MIC in series [3] stood at 44 µM (≈ 12.4 µg/mL).

For the compound `CCCCCCCCc1cnnn1CC(=O)OCC`, the Activity result in series [2] is “Non-Toxic”. The compound also had an MIC in series [3] of 93 µM (≈ 24.9 µg/mL).

Turning to `CCCCCCCCCCCCO` [DODECANOL], 5 µg/mL was the least that counted as inhibitory in series [5] (MIC).

Turning to `CCCCCCCCn1cc(C(=O)O)nn1`, in series [2], the Activity result is reported as “Non-Toxic”. For the same compound, in [3], the minimum inhibitory concentration (MIC) is 14 µM (≈ 3.15 µg/mL).

`CCCCCCCCCCn1cc(CO)nn1`: the Activity entry in series [2] is listed as “Non-Toxic”. The MIC in series [3] turned out to be 209 µM (≈ 50 µg/mL).

Turning to `CCCCCCCCCCc1cn(CCC(=O)OCC)nn1`, the Activity result in series [2] was “Non-Toxic”. The MIC in series [3] was 20 µM (≈ 6.19 µg/mL).

Take `CCCCCCCCc1cn(CCCCC(=O)OCC)nn1`: the Activity result in [2] is reported as “Non-Toxic”. In series [3], this compound yielded an MIC of 40 µM (≈ 12.4 µg/mL).

On to `CCCCCCCCCCCCCCCCO` [CETYL ALCOHOL], for which 5 µg/mL was the least that counted as inhibitory in series [5] (MIC).

In series [6], `COc1cccc2c1C(=O)c1c(O)c3c(c(O)c1C2=O)C[C@@](O)(C(=O)CO)C[C@@H]3O[C@H]1C[C@H](N)[C@H](O)[C@H](C)O1` [DOXORUBICIN] registered an IC50 at 48 h of 14 µM.

With `CCCCCCCCc1cn(CCCCCC(=O)OCC)nn1`, the Activity result in series [2] is “Non-Toxic”. The compound also returned an MIC in [3] of 309 µM (≈ 100 µg/mL).

`CCCCCCCCCCc1cn(CCCCC(=O)OCC)nn1`: the Activity result in series [2] was “Non-Toxic”. Moreover, the MIC in series [3] is 37 µM (≈ 12.5 µg/mL).

On to `CCCCCCCCCCCCCc1cn(CC(=O)OCC)nn1`, for which the Activity entry in [2] is reported as “Non-Toxic”. In addition, in series [3], the MIC was found to be 296 µM (≈ 99.9 µg/mL).

With `CCCCCc1cn(CCCCC(=O)OCC)nn1`, the Activity entry in series [2] was “Non-Toxic”. For the same compound, in [3], the lowest concentration to inhibit growth (MIC) was 23 µM (≈ 6.15 µg/mL).

On to `CCCCCCCCCCn1cc(C(=O)O)nn1`, for which the Activity result in [2] is “Non-Toxic”. Moreover, the MIC in series [3] was determined as 20 µM (≈ 5.07 µg/mL).

As to `CCCCCCCCn1cc(CO)nn1`, the Activity entry in series [2] is “Non-Toxic”. The same compound gave an MIC in series [3] of 473 µM (≈ 99.9 µg/mL).

Regarding `CCCCCCCCCCCCCn1cc(C(=O)OC)nn1`, in [2], the Activity result is on record as “Non-Toxic”. The MIC in series [3] is 323 µM (≈ 100 µg/mL).

Consider `CCCCCCCCCCc1cn(CC(=O)OCC)nn1`, for which, in series [7], the selectivity ratio was above 10. In series [6], this compound displayed an IC50 at 48 h above 16.1 µM. Further, in series [4], the Activity came to 99.3%. This compound came in with an MIC in [3] of 1.7 µM (≈ 0.502 µg/mL).

As to `CCCc1cn(CCCCCC(=O)OCC)nn1`, the Activity entry in [2] was “Non-Toxic”. This compound also displayed a minimal inhibitory concentration (MIC) in [3] of 394 µM (≈ 99.8 µg/mL).

Regarding `CCCCCCCC/C=C\CCCCCCCC(=O)O` [OLEIC ACID], the IC50 in series [1] turned out to be 40 µM.

Take `CCCCCc1cn(CC(=O)OCC)nn1`: the Activity entry was “Non-Toxic” in series [2] and 73.2% in series [4]. In series [3], this compound returned an MIC of 111 µM (≈ 25 µg/mL).

Turning to `CCCCCCCCCCn1cc(C(=O)OC)nn1`, the Activity result in series [2] is recorded as “Non-Toxic”. The same compound displayed an MIC in series [3] of 23 µM (≈ 6.15 µg/mL).

As to `CCCCCCCCCCCCCCCc1cn(CC(=O)OCC)nn1`, the Activity result in [2] is on record as “Non-Toxic”. The compound further showed an MIC in series [3] of 17 µM (≈ 6.21 µg/mL).

With `CCCCCCCCCCO` [DECANOL], inhibition of growth in series [5] (MIC) required 800 µM.

`CC/C=C\C/C=C\C/C=C\CCCCCCCC(=O)O` [LINOLENIC ACID] returned an IC50 in [1] of 40 µM.

Take `CCCCCCCCc1cn(CC(=O)OCC)nn1`: the selectivity ratio in series [7] was above 10. In addition, the minimum inhibitory concentration (MIC) in series [8] was 1.9 µM (≈ 0.508 µg/mL); in [9] it was 1.9 µM (≈ 0.508 µg/mL); in series [10], 0.45 µM (≈ 0.12 µg/mL); in [11], 1.9 µM (≈ 0.508 µg/mL); in series [3] it was 1.9 µM (≈ 0.508 µg/mL). For the same compound, the IC50 at 48 h in series [6] is above 17.8 µM. Besides, the Activity in series [4] came out at 90.1%.

For `CCCCCCCCCCCCCCO` [MYRISTYL ALCOHOL], inhibition of growth in series [5] (MIC) required 5 µg/mL.

Take `CCCCCCCCCCc1cn(CCCC(=O)OCC)nn1`: the Activity entry in series [2] is given as “Non-Toxic”. Besides, in series [3], the MIC was 309 µM (≈ 100 µg/mL).

Compound `CCCCC/C=C\C/C=C\CCCCCCCC(=O)O` [LINOLEIC ACID] showed an IC50 in [1] of 40 µM.

As for `CCCCCCCCn1cc(C(=O)OC)nn1`, the Activity entry in series [2] was “Non-Toxic”. In series [3], the MIC was 52 µM (≈ 12.4 µg/mL).

In the case of `CCCCCc1cn(CCCC(=O)OCC)nn1`, the Activity result in [2] was “Non-Toxic”. In [3], this compound gave an MIC of 12 µM (≈ 3.04 µg/mL).

Values taken from ChEMBL document CHEMBL3877283, “Antitubercular activity of 1,2,3-triazolyl fatty acid derivatives” (Eur J Med Chem, 2017).
